In the library only some 2.3% were active in any assay of this set; here they are far more common.
ABCB1 inh: human ABCB1 inhibition, ABCG2 as counter-screen; P08183; CCRF-Adr cells, JC-1 efflux, flow cytometry; inhibition, % at 6.6 µM; 190,000 compounds, 0.067% hits; in the data active = inhibition above about 40%;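 note: 0% = vehicle and 100% = reference inhibitor; higher value means more JC-1 retained so stronger ABCB1 efflux block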
Target sequence (P08183 whole entry, looked up): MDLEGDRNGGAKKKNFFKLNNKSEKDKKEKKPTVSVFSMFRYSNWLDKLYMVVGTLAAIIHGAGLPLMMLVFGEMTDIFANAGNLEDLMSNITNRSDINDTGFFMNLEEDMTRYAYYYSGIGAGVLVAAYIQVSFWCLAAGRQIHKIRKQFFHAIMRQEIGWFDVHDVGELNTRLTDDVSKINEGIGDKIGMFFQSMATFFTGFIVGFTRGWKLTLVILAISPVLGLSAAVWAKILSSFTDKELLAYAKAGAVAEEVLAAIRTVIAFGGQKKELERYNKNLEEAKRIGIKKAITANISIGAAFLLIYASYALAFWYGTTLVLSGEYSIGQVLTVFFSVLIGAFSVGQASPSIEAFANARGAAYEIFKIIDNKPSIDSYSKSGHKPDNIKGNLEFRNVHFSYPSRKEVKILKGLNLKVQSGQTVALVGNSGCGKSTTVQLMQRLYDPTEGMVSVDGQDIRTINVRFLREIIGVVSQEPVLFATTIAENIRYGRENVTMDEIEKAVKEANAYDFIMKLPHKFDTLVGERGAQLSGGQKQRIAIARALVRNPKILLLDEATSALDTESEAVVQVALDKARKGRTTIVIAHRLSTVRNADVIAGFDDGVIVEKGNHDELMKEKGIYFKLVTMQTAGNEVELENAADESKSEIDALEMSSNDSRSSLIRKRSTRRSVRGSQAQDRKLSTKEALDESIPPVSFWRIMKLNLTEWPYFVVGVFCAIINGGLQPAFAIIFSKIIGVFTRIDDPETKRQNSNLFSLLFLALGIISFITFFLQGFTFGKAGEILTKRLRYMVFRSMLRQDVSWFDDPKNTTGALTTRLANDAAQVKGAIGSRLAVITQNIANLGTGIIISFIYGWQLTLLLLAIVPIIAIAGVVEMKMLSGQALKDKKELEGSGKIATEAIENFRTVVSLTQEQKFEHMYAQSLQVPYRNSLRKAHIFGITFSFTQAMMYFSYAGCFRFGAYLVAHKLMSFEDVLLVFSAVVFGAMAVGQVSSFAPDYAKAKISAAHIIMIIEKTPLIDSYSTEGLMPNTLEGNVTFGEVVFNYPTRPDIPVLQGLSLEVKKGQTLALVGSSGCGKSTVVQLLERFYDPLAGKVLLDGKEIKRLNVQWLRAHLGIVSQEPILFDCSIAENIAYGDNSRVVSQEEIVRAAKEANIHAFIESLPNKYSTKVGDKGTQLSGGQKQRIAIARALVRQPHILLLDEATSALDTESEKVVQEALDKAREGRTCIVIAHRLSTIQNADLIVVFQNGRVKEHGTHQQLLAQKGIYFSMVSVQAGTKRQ
MEKK3 PB1 HTS: modulators (inhibitors or enhancers) of MEK5 binding to human MEKK3 PB1 domain; 290,000 compounds, 1.4% hits; Q99759; AID 1529; binding response (% of control), % at 10 µM; bead-based flow cytometry, Alexa488-MEK5 binding to MEKK3; actives lie on both sides; 0 = blocked by unlabeled MEK5, 100 = vehicle;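 active = binding response more than 3 SD above or below the average of its plate-row segment, actives on both sides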;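 note: Alexa488 bead fluorescence after subtracting the streptavidin-only scavenger bead signal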
ABCG2 block: blocks JC-1 efflux by human ABCG2 transporter; inhibition, % at 6.6 µM; AID 1325; Q9UNQ0; 190,000 compounds, 0.1% hits; IgMXP3 cells, flow cytometry;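 active = inhibition above 80%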;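 note: 0% = DMSO and 100% = nicardipine control wells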
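Measure – % inhibition of efflux relative to nicardipine and DMSO · Test system – ABCG2 IgMXP3 and barcoded ABCB1 CCRF-Adr cell mix · Control set – nicardipine as high control, DMSO as low control · Compound – one concentration, 6.6 µM final · Signal – flow cytometry of retained JC-1 fluorescence · Timing – 10 min exposure at 25 °C with rotation, no wash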
MEKK2mut PB1 HTS: signal of MEK5 binding to mutant human MEKK2 PB1 domain | bead flow cytometry, Alexa488-MEK5 binding to MEKK2 mutant | 290,000 compounds, 0.35% hits | percent response, % at 10 µM; in the data active = percent response above about 24%, passing the limit was not always enough
MEKK2wt PB1 HTS: raises or lowers MEK5 binding to wildtype human MEKK2 PB1 domain | bead flow cytometry, Alexa488-MEK5 binding to MEKK2 WT; actives lie on both sides | 290,000 compounds, 1.1% hits | Q9Y2U5 | AID 1531 | binding response (% of control), % at 10 µM; in the data active = binding response below about 67% or above about 130%
MEKK2wt confirm: raises or lowers MEK5 binding to wildtype human MEKK2, retest. shares compounds with MEKK3 PB1 HTS. bead flow cytometry, Alexa488-MEK5 binding to MEKK2 WT; actives lie on both sides. binding response (% of control), % at 10 µM. 5,900 compounds, 2.4% hits; in the data active = binding response below about 16% or above about 210%; inactive = in between
MEKK2mut-MEK5: signal of MEK5 binding to mutant human MEKK2, retest; shares compounds with MEKK3 PB1 HTS; bead flow cytometry, Alexa488-MEK5 binding to MEKK2 mutant; percent response, % at 10 µM; 5,900 compounds, 2% hits; AID 1893; in the data active = percent response mostly above about 71%, no sharp cut-off; inactive = mostly below about 38%;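 note: higher means compound restores mutant binding toward wildtype level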
MEKK3 confirm: confirmation of inhibitors of MEK5 binding to human MEKK3 | bead flow cytometry, Alexa488-MEK5 binding to MEKK3; hits give low values | binding response (% of control), % at 10 µM | shares compounds with MEKK3 PB1 HTS | 5,900 compounds, 1.8% hits | AID 1894;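 active = binding response below 72% of control, or above a set upper limit, though filed actives all read lower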;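 note: 100% = DMSO only wells and 0% = binding blocked by excess unlabeled MEK5; lower values mean stronger disruption of MEK5 binding to MEKK3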
Starred values were filed as active, the others as inactive; / = no result given; [ ] = dose if it differs, or a comment.

SMILES	ABCB1 inh	MEKK3 PB1 HTS	ABCG2 block	MEKK2mut PB1 HTS	MEKK2wt PB1 HTS	MEKK2wt confirm	MEKK2mut-MEK5	MEKK3 confirm
CCOC(=O)N1CCC(Nc2nc3ccccc3n3cnnc23)CC1	/	0.0*[inhibitor]	/	-43	0.0*[inhibitor]	97	-4	99
COc1ccc(C2c3c(ncn(CCN4CCOCC4)c3=N)Oc3ccc4ccccc4c32)cc1OC (configuration not stated)	1	109	1	21	163*	153	28	107
CCOc1ccccc1NS(=O)(=O)c1ccc2oc(=O)ccc2c1	/	103	/	3	103	/	/	/
O=c1[nH]ncc(N/N=C\c2cccnc2)c1Cl	/	99	/	4	100	/	/	/
S=c1[nH]c2ccc3ccccc3c2[nH]1	0	97	1	-2	93	/	/	/
CC(=O)n1c(-c2ccccc2)c(CO)c2ccccc21	/	100	/	-1	95	/	/	/
COc1ccc(N2C(=O)C3C4c5ccccc5C(C=Nc5ccc(C)cc5C)(c5ccccc54)C3C2=O)cc1 (configuration not stated)	/	98	/	-3	90	/	/	/
Cc1cc2oc(=O)cc(CN3CCCCC3C)c2cc1C(C)C (configuration not stated)	/	102	/	-2	98	/	/	/
CCOc1ccc2nc3cc(NCc4ccc(OC)cc4)ccc3c(N)c2c1	/	82*[inhibitor]	/	139*	163*	220*	170*	98
CC[n+]1c(/C=C/C=C/N(C(C)=O)c2ccccc2)sc2ccccc21	3	2.0*[inhibitor]	5	-16	/	13*[inhibitor]	7	87
CCN(CC)c1ccc(/C=C2\CCC(/C=C(\C#N)C(=O)Nc3ccccc3F)=C2N2CCOCC2)cc1	9	/	0	/	/	/	/	/
CCCN1C(=O)SC(CC(=O)Nc2ccc(Br)cc2)C1=O (configuration not stated)	0	2.0*[inhibitor]	8	-24	3.0*[inhibitor]	100	-4	101
COCCNC(=O)/C(C#N)=C1\N=C(NC(=O)c2cccs2)c2ccccc21	/	102	/	3	101	/	/	/
O=C(N/N=C/c1cn(Cc2cccc(F)c2)c2ccccc12)c1cc(O)cc(O)c1	/	79*[inhibitor]	/	-17	65*[inhibitor]	74	-13	81
Cc1ccccc1-c1nc(CN2CCC(C(=O)NCCCN3CC(C)CC(C)C3)CC2)c(C)o1 (configuration not stated)	1	107	3	18	142*	127	18	102
CC(=O)N1c2ccc(S(=O)(=O)N3CCCCC3)cc2CC1C(=O)Nc1ccc(C)cc1 (configuration not stated)	/	105	/	9	103	/	/	/
CC(=O)Nc1ccc(S(=O)(=O)N2CCN(S(=O)(=O)c3ccc(F)c(F)c3F)CC2)cc1	/	98	/	4	98	/	/	/
Cc1ccccc1OCCn1cc(/C=C(\C#N)C(=O)NCc2ccco2)c2ccccc21	0	75*[inhibitor]	2	-2	67	101	-2	103
O=C(NC1CCC(O)CC1)c1ccc(-c2ccc([N+](=O)[O-])cc2)o1 (configuration not stated)	/	96	/	-12	93	/	/	/
O=C(/C=C/c1ccc(Br)cc1)NC(=O)c1ccccc1O	-1	98	0	-2	89	/	/	/
Cc1n[nH]c(=S)n1/N=C/c1ccc(OCc2ccc(Cl)cc2)cc1	0	96	-2	-6	93	/	/	/
Cc1ccc(Nc2c(-c3ccccc3O)nc3ncccn23)cc1	/	130*	/	28	108	96	-1	98
O=C(NCc1ccccc1Cl)c1cc2c(s1)CS(=O)(=O)C2	/	104	/	5	101	/	/	/
CCn1cc(Br)c(C(=O)Nc2cccc(Cl)c2)n1	1	0.0*[inhibitor]	4	-39	-5.0*[inhibitor]	97	-5	95
O=C(CSc1nc(-c2ccccc2)nc2ccccc12)Nc1cccc(C(=O)O)c1	-1	4.0*[inhibitor]	0	-42	6.0*[inhibitor]	118	6	102
SMILES	ABCB1 inh	MEKK3 PB1 HTS	ABCG2 block	MEKK2mut PB1 HTS	MEKK2wt PB1 HTS	MEKK2wt confirm	MEKK2mut-MEK5	MEKK3 confirm
O=C(/C=C/c1c[nH]c2ccccc12)c1ccccc1	1	136*	15	0	103	106	0	106
CN1CCc2c(sc(NC(=O)c3ccc4ccccc4c3)c2C(N)=O)C1	/	106	/	19	135*	151	23	108
COc1cccc(CNC(=O)CN2C(=O)COc3ccc(S(=O)(=O)N4CCC(C)CC4)cc32)c1	/	98	/	2	101	/	/	/
Cc1ccc(-n2ncc3c2CC(C)(C)CC3NC(=O)CCN2CCCCC2=O)cc1 (configuration not stated)	/	101	/	1	106	/	/	/
CC1=C(C(N)=O)C(c2ccc(Br)cc2)n2nc(CCCO)nc2N1 (configuration not stated)	/	72	/	-11	44*[inhibitor]	107	4	103
CCOc1cc(/C=N/NC(=O)CSc2nnc(C)s2)ccc1OCc1ccccc1Cl	2	132*	8	-1	101	106	3	102
COc1ccc(-c2nc(SC(CC(=O)NCc3ccccc3)c3ccc(OC)c(OC)c3)n[nH]2)cc1 (configuration not stated)	0	128*	-7	0	101	94	-9	94
Cc1ccccc1OCc1nnc(SCC(=O)N2CCc3ccccc32)n1C	0	2.0*[inhibitor]	1	-3	2.0*[inhibitor]	100	-1	102
CC(C)NC(=S)N1CCN(Cc2ccc3c(c2)OCO3)CC1	0	91	2	-3	91	/	/	/
Clc1ccc(-c2csc(N/N=C/c3ccc4c(c3)OCO4)n2)cc1	-1	136*	-7	1	107	100	-4	102
CNC(=S)N(CCc1c(C)[nH]c2ccc(Cl)cc12)Cc1cccnc1	/	105	/	11	108	/	/	/
C=CCOc1cccc(/C=N/NC(=O)CC(=O)NC2CCCCC2)c1	/	108	/	7	111	/	/	/
O=c1c2cc(N3CCOCC3)ccc2[nH]c(=S)n1CCCN1CCCCCC1	1	101	5	13	148*	125	10	99
CC(=O)c1c(N2CCN(c3ccccc3)CC2)nc(=S)n(-c2ccccc2)c1C	1	82	2	11	23*[inhibitor]	93	-7	94
COc1ccccc1C(=O)N1CCCC1(C#N)c1ccccc1 (configuration not stated)	0	104	4	5	103	/	/	/
CC1(C)CC(=O)C(C=Nc2ccncc2)=C(O)C1	/	0.0*[inhibitor]	/	-23	-7.0*[inhibitor]	98	-6	96
Cn1c(SCC(=O)N2c3ccccc3Sc3ccccc32)nc2ccccc21	1	102	0	-1	96	/	/	/

Screening results deposited in PubChem by NMMLSC.
